Laboratory results reported in ChEMBL document CHEMBL1275571, “Impact of self-assembly properties on antibacterial activity of short acyl-lysine oligomers” (Antimicrob Agents Chemother, 2008).
≈ marks a conversion by molar mass, not a printed value. Non-standard residues stand in square brackets, D forms with d. Residues, ends and D or L forms follow the SMILES beside them. *: point of attachment. Palmitoyl = CCCCCCCCCCCCCCCC(=O)*; 12Ado = NCCCCCCCCCCCC(=O)O

Legend:
Escherichia coli = experiment: Antimicrobial activity against Escherichia coli ATCC 35218 by microdilution method; format: functional
How it was run: (§1)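 Overnight LB cultures were diluted 10,000-fold and used at 2 × 105 to 4 × 10^5 CFU/ml (LB pH 7.4). They were mixed 1:1 with compound in twofold serial dilutions from 0 to 50 μΜ. Plates were incubated overnight at 37°C and read by OD620. The MIC is the concentration giving 100% inhibition. Values are from at least two independent assays run in duplicate.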

Pseudomonas aeruginosa = experiment: Antimicrobial activity against Pseudomonas aeruginosa ATCC 9027 by microdilution method; format: functional; how it was run: as §1
Staphylococcus aureus = experiment: Antimicrobial activity against Staphylococcus aureus ATCC 25923 by microdilution method; format: functional; how it was run: as §1
Enterococcus faecalis = experiment: Antimicrobial activity against Enterococcus faecalis ATCC 29212 by microdilution method; format: functional; how it was run: as §1
[1] = Cytotoxicity against human RBC assessed as hemolysis; format: organism-based; conditions: human red blood cells (RBC), read-out: LC50 (the source's name)
How it was run: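 Human red blood cells at 1% hematocrit incubated 3 h at 37°C with the compound in PBS (50 mM sodium phosphate, 150 mM NaCl, pH 7.4). Value is the concentration giving 50% hemolysis (LC50, μM). Values are rounded up to the nearest half unit, as means ± standard deviations of at least four independent experiments run in duplicate.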

Lipid bilayer [2] = experiment: Apparent affinity to phospholipid membrane in cell-free system at low concentration range of 0.16 to 2.5 uM
How it was run: (§2)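 Surface plasmon resonance on a POPC-POPG (3:1) small-unilamellar-vesicle bilayer on an L1 chip. Compound was in PBS pH 7.4 at the low series (0.16, 0.31, 0.62, 1.25, 2.5 μM), duplicate injections each. Affinity constants were calculated with a two-step binding model from the average of five duplicated binding curves.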

Lipid bilayer [3] = experiment: Apparent affinity to phospholipid membrane in cell-free system at high concentration range of 3.1 to 50 uM
How it was run: (§3)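 SPR on an L1 chip, with small unilamellar vesicles of POPC-POPG (3:1 molar ratio) as the bilayer. Compound was in PBS pH 7.4 and injected in the high series (3.1, 6.25, 12.5, 25, 50 μM), two injections per concentration. Association and dissociation curves were fitted to a two-step binding model. Constants come from five duplicated curves.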

Lipid bilayer [4] = experiment: Adhesion affinity to phospholipid membrane in cell-free system at low concentration range of 0.16 to 2.5 uM; how it was run: as §2
Lipid bilayer [5] = experiment: Adhesion affinity to phospholipid membrane in cell-free system at high concentration range of 3.1 to 50 uM; how it was run: as §3

Compound | MBC (Escherichia coli) | MIC (Escherichia coli) | MBC (Pseudomonas aeruginosa) | MIC (Pseudomonas aeruginosa) | MBC (Staphylococcus aureus) | MIC (Staphylococcus aureus) | MBC (Enterococcus faecalis) | HC50 [1] | Kapp (Lipid bilayer [2]) | Kapp (Lipid bilayer [3]) | K (Lipid bilayer [4]) | K (Lipid bilayer [5])
CCCCCC/C=C\CCCCCCCC(=O)N[C@@H](CCCCN)C(=O)N[C@@H](CCCCN)C(=O)NCCCCCCCCCCCC(=O)N[C@@H](CCCCN)C(N)=O | 12.5 µM (≈ 10.4 µg/mL) | 6 µM (≈ 5.01 µg/mL) | 50 µM (≈ 41.8 µg/mL) | 12.5 µM (≈ 10.4 µg/mL) | 6 µM (≈ 5.01 µg/mL) | 3 µM (≈ 2.51 µg/mL) | 6 µM (≈ 5.01 µg/mL) | 8.5 µM | 1.7 ×10⁷ /M | 4.5 ×10⁷ /M | 2.1 ×10⁶ /M | 1.5 ×10⁶ /M
CCCCCCCCCCCCCCCC(=O)N[C@@H](CCCCN)C(=O)N[C@@H](CCCCN)C(=O)NCCCCCCCCCCCC(=O)N[C@@H](CCCCN)C(N)=O (Palmitoyl-KK[12Ado]K-NH2) | > 50 µM | 25 µM (≈ 20.9 µg/mL) | > 50 µM | > 25 µM | > 25 µM | 6 µM (≈ 5.02 µg/mL) | > 25 µM | 15 µM | 8.3 ×10⁷ /M | 4.3 ×10⁴ /M | 2.2 ×10⁶ /M | 4.3 ×10⁵ /M
